The target in series [1] is Ribosomal protein S6 kinase beta-1 (Homo sapiens, UniProt P23443, D18H/T412E). Nature of the series: Inhibition of human p70S6K D18H and T412E mutant using RRRLSSLRA as substrate after 3 hrs by luciferase-luciferin-coupled chemiluminescence assay.
The nature of series [2]: Inhibition of p70S6K-mediated S6 phosphorylation in human A549 cells after 3 hrs by chemiluminescence assay. The note with it: A549, 3 h. In kind it is cell-based. The method in brief:
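A549 cells seeded at 7.5 × 10^3/well in DMEM with 10% FBS and 1% non-essential amino acids, grown 48 h at 37 °C, then exposed 3 h to compound ([…], triplicate, 0.2% DMSO). Fixed in formaldehyde, blocked, probed overnight at 4 °C with anti-phospho-S6 (Ser240/244) or anti-total-S6, then HRP secondary; chemiluminescent ELISA read-out.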

Series [3] deals with Ribosomal protein S6 kinase alpha-3 (Homo sapiens, UniProt P51812). Briefly: Inhibition of Rsk2.
Chain of Ribosomal protein S6 kinase alpha-3 (P51812 whole entry): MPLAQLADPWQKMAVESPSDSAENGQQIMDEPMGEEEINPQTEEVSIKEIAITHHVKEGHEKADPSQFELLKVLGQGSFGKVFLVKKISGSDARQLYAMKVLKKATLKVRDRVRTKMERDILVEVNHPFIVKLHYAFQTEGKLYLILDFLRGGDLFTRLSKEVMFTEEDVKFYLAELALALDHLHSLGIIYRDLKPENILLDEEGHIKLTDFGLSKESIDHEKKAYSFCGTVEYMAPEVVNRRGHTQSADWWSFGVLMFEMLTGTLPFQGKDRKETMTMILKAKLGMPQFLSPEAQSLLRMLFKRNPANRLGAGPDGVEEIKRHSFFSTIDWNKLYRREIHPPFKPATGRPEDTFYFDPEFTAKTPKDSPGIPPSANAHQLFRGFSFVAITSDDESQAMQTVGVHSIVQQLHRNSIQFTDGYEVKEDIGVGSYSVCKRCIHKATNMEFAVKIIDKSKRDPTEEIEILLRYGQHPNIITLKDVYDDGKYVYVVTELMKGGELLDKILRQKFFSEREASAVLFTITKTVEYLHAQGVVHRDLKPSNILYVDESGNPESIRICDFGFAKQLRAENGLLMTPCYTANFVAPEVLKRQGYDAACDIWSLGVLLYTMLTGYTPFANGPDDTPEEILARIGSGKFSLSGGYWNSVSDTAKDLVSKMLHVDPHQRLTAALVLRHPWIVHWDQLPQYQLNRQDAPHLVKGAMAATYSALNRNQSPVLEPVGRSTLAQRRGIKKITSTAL
Series [4] is described as follows: Inhibition of PKA.
The target in series [5] is RAC-alpha serine/threonine-protein kinase (Homo sapiens, UniProt P31749). Briefly: Inhibition of Akt1.
Chain of RAC-alpha serine/threonine-protein kinase (P31749 whole entry): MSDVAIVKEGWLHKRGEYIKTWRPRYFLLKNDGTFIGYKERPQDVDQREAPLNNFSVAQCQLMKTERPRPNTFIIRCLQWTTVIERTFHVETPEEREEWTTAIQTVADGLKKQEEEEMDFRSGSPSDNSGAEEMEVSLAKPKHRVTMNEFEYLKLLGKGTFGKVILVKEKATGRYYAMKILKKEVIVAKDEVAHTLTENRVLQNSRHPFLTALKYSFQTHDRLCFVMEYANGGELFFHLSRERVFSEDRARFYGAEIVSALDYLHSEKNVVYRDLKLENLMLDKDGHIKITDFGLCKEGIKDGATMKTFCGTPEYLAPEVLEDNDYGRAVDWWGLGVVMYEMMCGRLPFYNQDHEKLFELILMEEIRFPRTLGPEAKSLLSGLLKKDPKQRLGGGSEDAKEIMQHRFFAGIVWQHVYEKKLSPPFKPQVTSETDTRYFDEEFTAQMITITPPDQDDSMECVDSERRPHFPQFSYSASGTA
The target of series [6] is RAC-beta serine/threonine-protein kinase (Homo sapiens, UniProt P31751). Briefly: Inhibition of Akt2.
Chain of RAC-beta serine/threonine-protein kinase (P31751 whole entry): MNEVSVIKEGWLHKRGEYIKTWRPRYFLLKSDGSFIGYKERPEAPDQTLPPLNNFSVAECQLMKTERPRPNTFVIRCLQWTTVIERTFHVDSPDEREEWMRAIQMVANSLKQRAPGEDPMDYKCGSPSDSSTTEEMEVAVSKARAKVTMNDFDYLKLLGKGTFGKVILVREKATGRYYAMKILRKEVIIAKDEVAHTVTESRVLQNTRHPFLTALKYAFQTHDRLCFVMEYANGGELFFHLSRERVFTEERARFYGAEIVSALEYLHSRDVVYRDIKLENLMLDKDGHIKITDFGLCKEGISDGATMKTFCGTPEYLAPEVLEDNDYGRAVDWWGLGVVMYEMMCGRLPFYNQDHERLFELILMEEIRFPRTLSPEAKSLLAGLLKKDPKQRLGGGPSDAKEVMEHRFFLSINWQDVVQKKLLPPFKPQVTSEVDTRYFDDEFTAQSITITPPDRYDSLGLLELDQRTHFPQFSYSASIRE
In series [7] the target is Serine/threonine-protein kinase pim-1 (Homo sapiens, UniProt P11309). Briefly: Inhibition of PIM1.
Chain of Serine/threonine-protein kinase pim-1 (P11309 whole entry): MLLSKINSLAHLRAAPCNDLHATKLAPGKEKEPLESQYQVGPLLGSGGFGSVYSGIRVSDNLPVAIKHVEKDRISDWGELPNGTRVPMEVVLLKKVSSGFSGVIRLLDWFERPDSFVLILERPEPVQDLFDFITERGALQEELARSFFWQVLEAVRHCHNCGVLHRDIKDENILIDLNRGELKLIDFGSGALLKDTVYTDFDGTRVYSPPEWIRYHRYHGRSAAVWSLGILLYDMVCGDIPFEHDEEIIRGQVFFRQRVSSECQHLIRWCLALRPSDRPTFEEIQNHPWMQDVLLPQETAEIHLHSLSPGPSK
The nature of series [8]: Clearance in rat at 2.5 mg/kg, iv and 2.5 mg/kg, po. The class given is ADME, organism-based. The note with it: in vivo.
Series [9] is described as follows: Volume of distribution in rat at 2.5 mg/kg, iv and 2.5 mg/kg, po. The class given is ADME, organism-based. The conditions noted are these: in vivo.
Series [10] in a line: Half life in rat at 2.5 mg/kg, iv. The conditions noted are these: in vivo. In kind it is ADME, organism-based. Also on record: dose 2.5 mg/kg, route intravenous.
Series [11] is described as follows: Half life in rat at 2.5 mg/kg, po. In kind it is ADME, organism-based. Also on record: dose 2.5 mg/kg, route oral. The note with it: in vivo.
Series [12] is described as follows: Oral bioavailability in rat at 2.5 mg/kg. In kind it is ADME, organism-based. The conditions noted are these: in vivo.
Series [13] is described as follows: Cmax in rat at 2.5 mg/kg, iv. Also on record: dose 2.5 mg/kg, route intravenous. The class given is ADME, organism-based. The note with it: in vivo.
The nature of series [14]: Cmax in rat at 2.5 mg/kg, po. In kind it is ADME, organism-based. Further details: dose 2.5 mg/kg, route oral. The note with it: in vivo.
Series [15] concerns Rattus norvegicus. Nature of the series: Dose normalized AUC in rat at 2.5 mg/kg, iv. The class given is ADME, organism-based. Further details: dose 2.5 mg/kg, route intravenous. The conditions noted are these: in vivo.
Series [16] concerns Rattus norvegicus. Briefly: Dose normalized AUC in rat at 2.5 mg/kg, po. The class given is ADME, organism-based. Also on record: dose 2.5 mg/kg, route oral. The note with it: in vivo.
The subject of series [17] is Mus musculus. Nature of the series: Inhibition of p70S6K-mediated S6 phosphorylation in human PC3 cells xenografted in mouse at 100 mg/kg, po. The conditions noted are these: PC-3. In kind it is functional.
Series [18] has as its system PC-3. Briefly: Antitumor activity against human PC3 cells xenografted in mouse assessed as tumor growth inhibition at 30 mg/kg, po bid for 14 days. The conditions noted are these: PC-3, 336 h, read-out: GI. In kind it is functional. The essentials:
(§1)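 PC3 prostate carcinoma xenografts in mice; compound given orally at 30, 100 or 300 mg/kg twice daily for 14 days; tumor growth inhibition recorded.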

For series [19], the system named is PC-3. Nature of the series: Antitumor activity against human PC3 cells xenografted in mouse assessed as tumor growth inhibition at 100 mg/kg, po bid for 14 days. In kind it is functional. The note with it: PC-3, 336 h, read-out: GI. The method in brief: as §1
The subject of series [20] is PC-3. Nature of the series: Antitumor activity against human PC3 cells xenografted in mouse assessed as tumor growth inhibition at 300 mg/kg, po bid for 14 days. The class given is functional. The conditions noted are these: PC-3, 336 h, read-out: GI. The method in brief:
as §1
(In general: A xenograft is tissue or cells of one species grown in another, often human tumour cells in immunodeficient mice.)

Series [21] relates to PC-3. Briefly: Antitumor activity against human PC3 cells xenografted in mouse assessed as tumor growth inhibition compound administered po bid for 14 days. In kind it is functional, organism-based. The essentials: as §1

Consider 25 compounds from ChEMBL document CHEMBL2010702, “Design and evaluation of a series of pyrazolopyrimidines as p70S6K inhibitors” (Bioorg Med Chem Lett, 2012).

In general, IC50 refers to the concentration at which inhibition is half-maximal. High values mean weaker potency, low ones greater potency. For orientation: half-life means how long it takes for the measured level to halve. The low end stands for fast loss, the high end for slow loss. One may read the bioavailability as dose-corrected exposure relative to a reference, in per cent. A low value points to little systemic uptake. As usually defined, the Cmax is the maximum level reached in the sampled fluid or tissue.

Chain of Ribosomal protein S6 kinase beta-1 (P23443 whole entry D18H/T412E): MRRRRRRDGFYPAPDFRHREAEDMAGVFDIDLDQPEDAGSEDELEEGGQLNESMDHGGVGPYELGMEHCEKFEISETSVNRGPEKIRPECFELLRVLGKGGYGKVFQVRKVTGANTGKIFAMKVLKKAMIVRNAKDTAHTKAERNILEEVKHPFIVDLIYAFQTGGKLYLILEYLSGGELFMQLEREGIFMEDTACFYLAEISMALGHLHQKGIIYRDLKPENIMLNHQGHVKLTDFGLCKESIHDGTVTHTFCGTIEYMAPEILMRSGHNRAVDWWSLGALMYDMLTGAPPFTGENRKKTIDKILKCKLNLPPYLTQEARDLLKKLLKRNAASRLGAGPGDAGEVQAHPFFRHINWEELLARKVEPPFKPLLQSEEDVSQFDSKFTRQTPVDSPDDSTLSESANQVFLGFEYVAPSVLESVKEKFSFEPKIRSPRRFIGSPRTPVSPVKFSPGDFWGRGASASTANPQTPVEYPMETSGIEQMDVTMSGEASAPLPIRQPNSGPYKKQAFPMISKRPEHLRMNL

In the case of `Nc1ncnc(N2CCN(c3cccc(Cl)c3)CC2)c1[N+](=O)[O-]`, the IC50 in series [1] worked out at 85 nM.
For the compound `CCCc1n[nH]c2ncnc(N3CCN(c4cc(Cl)ccc4C)CC3)c12`, the values for the IC50 in [1] and in series [2] were 6 nM and 275 nM, respectively.
Regarding `Nc1cc(N2CCN(c3cccc(Cl)c3)CC2)ncn1`, the IC50 in series [1] was > 2000 nM.
Turning to `Cc1c(NCCN(C)C)cc(Cl)cc1N1CCN(c2ncnc3[nH]nc(Br)c23)CC1`, the IC50 in [1] was 2 nM; in series [2] it was 43 nM; in [3], 248 nM; in series [4], 25 nM; in series [5] it was 53 nM; in [6] it was 311 nM. Further, the IC50 in series [7] is < 500 nM.
As for `Cc1ccc(Cl)cc1N1CCN(c2ncnc(N)c2[N+](=O)[O-])CC1`, the IC50 in series [1] was determined as 3 nM.
Consider `CCc1n[nH]c2ncnc(N3CCN(c4cc(Cl)cc(OCCN(CC)CC)c4C)CC3)c12`, for which the IC50 came out at 11 nM in series [1] and 339 nM in [2].
Turning to `Cc1ccc(Cl)cc1N1CCN(c2ncnc3[nH]nc(C(F)(F)F)c23)CC1`, the IC50 in [1] came out at 29 nM; in series [2], 41 nM.
Regarding `CCc1n[nH]c2ncnc(N3CCN(c4cc(Cl)cc(NCCN(C)C)c4C)CC3)c12`, the IC50 in series [1] turned out to be 2 nM; in series [2], 45 nM; in [3], 68 nM; in [4], 42 nM; in series [5], 371 nM; in [6] it was 3020 nM. Besides, in series [8], the clearance was 17.4 mL/min/kg. In series [9], this compound returned a Vd of 3.7 L/kg. Also, the figures for the half-life in series [10] and in series [11] were 174 min and 198 min, respectively. The bioavailability in series [12] worked out at 23%. Also, the Cmax in series [13] turned out to be 1.47 µM; in [14], 150 nM. Also, the results for the AUC/dose in [15] and in series [16] were 1.72 µM·kg·h/mg and 0.45 µM·kg·h/mg, respectively. Also, the figures for the inhibition in vivo at 100 mg/kg in series [17] and in series [19] were > 60% and 49%, respectively. In addition, the inhibition in vivo at 30 mg/kg in series [18] is 21%. Further, the inhibition in vivo at 300 mg/kg in [20] worked out at 69%. The “growth inhibition (GI)” value in series [21] was “Dose-dependent effect”.
Consider `Clc1cccc(N2CCN(c3ncnc4[nH]ccc34)CC2)c1`, for which the IC50 in [1] came out at 162 nM.
For the compound `Cc1ccc(Cl)cc1N1CCN(c2ncnc3[nH]ncc23)CC1`, the IC50 worked out at 13 nM in series [1] and 1130 nM in series [2].
The matching figures for `CCc1n[nH]c2ncnc(N3CCN(c4cc(Cl)cc(CCCN5CCCC5)c4C)CC3)c12`: 2 nM and 152 nM.
Take `Cc1ccc(Cl)cc1N1CCN(c2ncnc3[nH]nc(Br)c23)CC1`: the IC50 in series [1] stood at 7 nM; in series [2] it was 86 nM.
`Cc1c(N)ncnc1N1CCN(c2cccc(Cl)c2)CC1`: in [1], the IC50 is > 2000 nM.
On the same count and under the same terms, then `Clc1cccc(N2CCN(c3ncnc4[nH]ncc34)CC2)c1`, with 107 nM.
`CCc1n[nH]c2ncnc(N3CCN(c4cc(Cl)ccc4C)CC3)c12`: the IC50 stood at 6 nM in series [1] and 150 nM in series [2]. The clearance in series [8] was 25.8 mL/min/kg. Also, in [9], the Vd was determined as 6.3 L/kg. For the same compound, the half-life was 426 min in series [10] and 84 min in series [11]. In addition, the bioavailability in series [12] was found to be 2%. In addition, the Cmax in series [13] worked out at 6.29 µM; in series [14], 30 nM. The AUC/dose in series [15] was determined as 1.74 µM·kg·h/mg; in series [16] it was 0.02 µM·kg·h/mg.
Consider `Cc1c(NCCN(C)C)cc(Cl)cc1N1CCN(c2ncnc3[nH]nc(C(F)(F)F)c23)CC1`, for which the concentration for half-maximal inhibition (IC50) is 4 nM in series [1]; 50 nM in series [2]; 24 nM in series [3]; 6 nM in series [4]; 74 nM in series [5]; 477 nM in [6].
`Clc1cccc(N2CCN(c3[nH]cnc4ncnc3-4)CC2)c1` yielded an IC50 in [1] of 196 nM. In other words, the sub-micromolar range.
`CCc1n[nH]c2ncnc(N3CCN(c4cc(Cl)cc(OCCN(C)C)c4C)CC3)c12`: the IC50 in series [1] was determined as 6 nM; in [2] it was 143 nM.
With `Cc1ccc(Cl)cc1N1CCN(c2ncnc3[nH]nc(C)c23)CC1`, the IC50 in [1] stood at 9 nM; in series [2] it was 500 nM.
The like results for `CCc1n[nH]c2ncnc(N3CCN(c4cc(Cl)cc(NCCN(CC)CC)c4C)CC3)c12` were, in that order, 3 nM and 184 nM.
As to `CCc1n[nH]c2ncnc(N3CCN(c4cc(Cl)cc(NCCN5CCCC5)c4C)CC3)c12`, the IC50 in [1] was 3 nM; in series [2] it was 80 nM.
The like results for `CCc1n[nH]c2ncnc(N3CCN(c4cc(Cl)cc(CCCN(CC)CC)c4C)CC3)c12` were, in that order, 3 nM and 211 nM.
Take `Cc1ccc(Cl)cc1N1CCN(c2ncnc3[nH]nc(C(C)C)c23)CC1`: the figures for the IC50 in series [1] and in series [2] were 16 nM and 207 nM, respectively.
Turning to `Cc1nc(N2CCN(c3cc(Cl)ccc3C)CC2)c2cn[nH]c2n1`, the half-maximal inhibitory concentration (IC50) in [1] is > 2000 nM.
For the compound `CCc1n[nH]c2ncnc(N3CCN(c4cc(Cl)cc(OCCN5CCCC5)c4C)CC3)c12`, the IC50 was determined as 5 nM in [1] and 243 nM in series [2].
